From ChEMBL document CHEMBL5390270, “Synthesis, anti-inflammatory activity, inverse molecular docking, and acid dissociation constants of new naphthoquinone-thiazole hybrids” (Bioorg Med Chem, 2023)
The source made the active and inactive calls. The calls are words filed in the database; no cut-off is given here.

Legend:
Type in all cases: functional, cell-based
J774.2 [1] = test: Antiinflammatory activity in mouse J774.2 cells assessed as reduction in TNF-alpha level at 1 to 5 ug/mL […] by ELISA analysis; conditions: dose 1-5 µg/ml
Summary of the method: (§1)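 J774.2 macrophages were cultured in RPMI 1640 with 10 % FBS, antibiotics and sodium pyruvate at 37 °C, 5 % CO₂. Cells received molecules at 1, 2 and 5 µg/mL for 1 day without LPS. Supernatant TNF-α or IL6 was quantified by sandwich ELISA with TMB read-out at 450 nm. N = 3.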

J774.2 [2] = test: Antiinflammatory activity in LPS-stimulated mouse J774.2 cells assessed as reduction in IL-6 production at 1 ug/ml incubated for […] by ELISA analysis; conditions: dose 1.0 µg/ml
Summary of the method: (§2)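 J774.2 macrophages in RPMI 1640 with 10 % FBS, 1 % penicillin/streptomycin and sodium pyruvate, 24-well plates, 37 °C, 5 % CO₂. Cells were stimulated for 1 day with test molecules at 1, 2 and 5 µg/mL plus LPS. SA at 5 µg/mL served as control. Supernatant TNF-α or IL6 was read by sandwich ELISA: biotin-antibody, streptavidin-HRP, TMB, absorbance at 450 nm. N = 3.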

J774.2 [3] = test: Antiinflammatory activity in LPS-stimulated mouse J774.2 cells assessed as reduction IL-6 production at 2 to 5 ug/mL incubated for […] by ELISA analysis; conditions: dose 2-5 µg/ml; summary of the method: as §2
J774.2 [4] = test: Antiinflammatory activity in mouse J774.2 cells assessed as reduction in IL-6 production at 1 to 5 ug/mL […] by ELISA analysis; conditions: dose 1-5 µg/ml; summary of the method: as §1
J774.2 [5] = test: Antiproliferative activity against LPS-stimulated mouse J774.2 cells assessed as reduction in cell viability at 1 to 5 ug/mL incubated for 1 day in presence of LPS by trypan blue staining analysis; conditions: dose 1-5 µg/ml
Summary of the method: (§3)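 J774.2 macrophages in RPMI 1640 with 10 % FBS, antibiotics and sodium pyruvate, 37 °C, 5 % CO₂. Cells were exposed for 1 day to molecules at 1, 2 and 5 µg/mL with or without LPS, with SA at 5 µg/mL as control. Supernatants were removed, cells washed in PBS, then counted with trypan blue to give viability. N = 3.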

J774.2 [6] = test: Antiproliferative activity against LPS-stimulated mouse J774.2 cells assessed as reduction in cell viability at 1 to 5 ug/mL incubated for 1 day by trypan blue staining analysis; conditions: dose 1-5 µg/ml; summary of the method: as §3
J774.2 [7] = test: Antiinflammatory activity in LPS-stimulated mouse J774.2 cells assessed as reduction in TNF-alpha level at 1 to 5 ug/mL incubated for 12 hrs by ELISA analysis; conditions: dose 1-5 µg/ml, time 24.0 hrs, in the assay text read “24 hrs” for “12 hrs”; summary of the method: as §2
J774.2 [8] = test: Antiinflammatory activity in LPS-stimulated mouse J774.2 cells assessed as reduction in TNF-alpha level at 1 to 2 ug/mL […] by ELISA analysis; conditions: dose 1-2 µg/ml; summary of the method: as §2
J774.2 [9] = test: Antiinflammatory activity in LPS-stimulated mouse J774.2 cells assessed as reduction in TNF-alpha level at 5 ug/mL incubated for 12 hrs by ELISA analysis; conditions: dose 5.0 µg/ml, time 24.0 hrs, in the assay text read “24 hrs” for “12 hrs”; summary of the method: as §2
J774.2 [10] = test: Antiinflammatory activity in LPS-stimulated mouse J774.2 cells assessed as reduction in IL-6 production at 1 to 5 ug/ml […] by ELISA analysis; conditions: dose 1-5 µg/ml; summary of the method: as §2
J774.2 [11] = test: Antiinflammatory activity in LPS-stimulated mouse J774.2 cells assessed as reduction IL-6 production at 5 ug/mL […] by ELISA analysis; conditions: dose 5.0 µg/ml; summary of the method: as §2
J774.2 [12] = test: Antiinflammatory activity in LPS-stimulated mouse J774.2 cells assessed as reduction in IL-6 production at 2 to 5 ug/ml […] by ELISA analysis; conditions: dose 2-5 µg/ml; summary of the method: as §2

Row | Structure (SMILES) | Activity (J774.2 [1]) | Activity (J774.2 [2]) | Activity (J774.2 [3]) | Activity (J774.2 [4]) | Activity (J774.2 [5]) | Activity (J774.2 [6]) | Activity (J774.2 [7]) | Activity (J774.2 [8]) | Activity (J774.2 [9]) | Activity (J774.2 [10]) | Activity (J774.2 [11]) | Activity (J774.2 [12])
1 | NC1=C(n2c(-c3ccc(Cl)cc3)cs/c2=N\C(=O)c2ccc(Cl)c([N+](=O)[O-])c2)C(=O)c2ccccc2C1=O | inactive | inactive | Active | inactive | inactive | inactive | – | – | – | – | – | –
2 | NC1=C(n2c(-c3ccc(Cl)cc3)cs/c2=N\C(=O)c2ccc([N+](=O)[O-])cc2)C(=O)c2ccccc2C1=O | inactive | – | – | inactive | inactive | inactive | Active | – | – | – | – | –
3 | NC1=C(n2c(-c3ccccc3)cs/c2=N\C(=O)c2cccc([N+](=O)[O-])c2)C(=O)c2ccccc2C1=O | inactive | – | – | inactive | inactive | inactive | – | inactive | Active | – | – | –
4 | NC1=C(n2c(-c3ccccc3)cs/c2=N\C(=O)c2ccc([N+](=O)[O-])cc2)C(=O)c2ccccc2C1=O | inactive | – | – | inactive | inactive | inactive | inactive | – | – | – | – | –
5 | NC1=C(n2c(-c3ccc(F)cc3)cs/c2=N\C(=O)c2cccc([N+](=O)[O-])c2)C(=O)c2ccccc2C1=O | inactive | – | – | inactive | inactive | inactive | – | – | – | – | – | –
6 | NC1=C(n2c(-c3ccccc3)cs/c2=N\C(=O)c2ccc(Cl)c([N+](=O)[O-])c2)C(=O)c2ccccc2C1=O | inactive | – | – | inactive | inactive | inactive | – | – | – | Active | – | –
7 | NC1=C(n2c(-c3ccc(F)cc3)cs/c2=N\C(=O)c2ccc([N+](=O)[O-])cc2)C(=O)c2ccccc2C1=O | inactive | – | – | inactive | inactive | inactive | Active | – | – | – | – | –
8 | NC1=C(n2c(-c3ccc(F)cc3)cs/c2=N\C(=O)c2ccc(Cl)c([N+](=O)[O-])c2)C(=O)c2ccccc2C1=O | inactive | – | – | inactive | inactive | inactive | – | – | – | – | – | –
9 | NC1=C(n2c(-c3ccc(Br)cc3)cs/c2=N\C(=O)c2ccc([N+](=O)[O-])cc2)C(=O)c2ccccc2C1=O | inactive | – | – | inactive | inactive | inactive | Active | – | – | – | – | –
10 | NC1=C(n2c(-c3ccc(Br)cc3)cs/c2=N\C(=O)c2ccc(Cl)c([N+](=O)[O-])c2)C(=O)c2ccccc2C1=O | inactive | – | – | inactive | inactive | inactive | – | – | – | – | Active | –
11 | NC1=C(n2c(-c3ccc(Cl)cc3)cs/c2=N\C(=O)c2cccc([N+](=O)[O-])c2)C(=O)c2ccccc2C1=O | inactive | – | – | inactive | inactive | inactive | – | – | Active | – | – | Active
12 | NC1=C(n2c(-c3ccc(Br)cc3)cs/c2=N\C(=O)c2cccc([N+](=O)[O-])c2)C(=O)c2ccccc2C1=O | inactive | – | – | inactive | inactive | inactive | – | – | – | Active | – | –
